Only some compounds are listed: those with a hit (about 1.1% of all), similar ones and a draw of the others.
SENP1 inh – SENP1 (human) catalytic domain inhibition; recombinant SENP1 catalytic domain, CyPet-SUMO1-YPet FRET cleavage; 0.21% of 360,000 active; inhibition, % at 10 µM; Q9P0U3;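 active = inhibition at least 30% at 10 µM, raw YFP signal under a set limit, fluorescence ratio 0.5 to 1.5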;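 note: 0% = enzyme with DMSO and 100% = no enzyme wells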
Target sequence (Q9P0U3 419-644 limits assumed): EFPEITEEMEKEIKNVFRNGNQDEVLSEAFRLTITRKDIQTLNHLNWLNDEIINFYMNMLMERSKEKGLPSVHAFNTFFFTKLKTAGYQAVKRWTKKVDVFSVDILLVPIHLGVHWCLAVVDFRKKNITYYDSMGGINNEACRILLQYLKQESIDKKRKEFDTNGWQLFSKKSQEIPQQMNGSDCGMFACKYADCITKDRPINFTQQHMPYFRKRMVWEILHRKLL
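Compound: 10 µM single point, 0.5% DMSO; Test system: hSENP1 catalytic domain, recombinant; Timing: 50 min reaction at room temperature; Technique: FRET, CFP and YFP emission; Control set: no-enzyme wells low, DMSO-plus-enzyme wells high control.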
Arrestin-AP2 inh – inhibitors of human beta-arrestin and AP2 interaction; FITC-arrestin peptide / GST-AP2 beads, flow cytometry; AP2 beta2 appendage carries R879A mutation; inhibition, % at 10 µM; 0.31% of 340,000 active; AID 504490;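 active = inhibition above a set limit, near 3 SD of compounds lacking own fluorescence, cut at about 54% in these data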;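 note: plate controls were DMSO wells for no effect and 5 µM unlabelled arrestin peptide for full effect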
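system = GST-tagged AP2 beta2-adaptin appendage (R879A) on 4 µm glutathione beads | reagent = FITC-labelled arrestin peptide probe, 50 nM final | schedule = compound with beads 12 min RT, then probe 1 h RT | signal = HyperCyt-sampled flow cytometry, FL1 channel, ex 488/em 535 nm | read-out = percent response from loss of bead-bound FITC fluorescence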
FAS-TE inh – inhibitors of human fatty acid synthase thioesterase domain; P49327; recombinant FAS-TE, OMFH fluorogenic substrate, fluorescence endpoint; inhibition, % at 15 µM; 0.67% of 360,000 active;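 active = compounds whose normalised, plate-corrected inhibition of enzyme fluorescence in the single-dose primary screen is 50% or more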;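 note: 0% = DMSO with enzyme and 100% = substrate without enzyme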
GASC-1 inh – human JMJD2C demethylase inhibition. Q9H3R0. GST-JMJD2C(1-420) H3K9me3 demethylation, DELFIA europium. inhibition, % at 2.35 µM. 0.069% of 330,000 active. AID 2099;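 active = more than half of a compound's replicate wells show inhibition beyond 50%, single wells judged on their own value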;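 note: signal counts dimethyl H3K9 product captured on neutravidin plate; 0% = median of DMSO wells and 100% = 0.3 times that DMSO median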
Target sequence (Q9H3R0 1-420 limits assumed): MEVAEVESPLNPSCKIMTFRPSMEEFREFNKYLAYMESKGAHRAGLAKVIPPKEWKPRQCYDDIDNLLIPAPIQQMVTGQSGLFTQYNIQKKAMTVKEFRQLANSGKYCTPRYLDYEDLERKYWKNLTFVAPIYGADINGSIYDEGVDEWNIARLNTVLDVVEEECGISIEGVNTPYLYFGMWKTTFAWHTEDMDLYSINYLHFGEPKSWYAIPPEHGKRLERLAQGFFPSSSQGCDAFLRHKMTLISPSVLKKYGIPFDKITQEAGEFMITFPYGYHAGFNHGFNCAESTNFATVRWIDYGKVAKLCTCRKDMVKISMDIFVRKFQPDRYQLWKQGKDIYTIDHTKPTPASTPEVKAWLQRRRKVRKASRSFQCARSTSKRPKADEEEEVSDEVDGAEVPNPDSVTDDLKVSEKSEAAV
Arr-AP2 CP1 – human beta-arrestin and AP2 interaction inhibition, cherry pick. inhibition, % at 10 µM. 2% of 1,300 active. shares compounds with Arrestin-AP2 inh. GST-AP2 beads, FITC arrestin peptide binding, flow cytometry; GST-fused beta2-adaptin appendage, R879A mutant;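 active = inhibition above a set limit, roughly 3 SD of non-fluorescent compound noise, cut at about 38% in these data; inactive = inhibition at or below that limit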;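 note: loss of bead fluorescence from 50 nM FITC arrestin peptide bound to appendage; 0% = negative control wells and 100% = excess unlabelled arrestin peptide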
GST-FITC bead – counter-screen for beta-arrestin AP2 inhibitors: GST-GSH bead binding. AID 588338. shares compounds with Arrestin-AP2 inh. 2% of 1,300 active. inhibition, % at 10 µM. GST-fluorescein binding to GSH beads, fluorescence;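 active = inhibition above 50%, about 3 SD of the inhibition seen with non-fluorescent compounds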;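 note: fluorescein maleimide labelled GST captured on 4 micron glutathione beads; higher means more loss of bead fluorescence from quenching or blocked binding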
* = called active by the depositor; · = no result shown.

SMILES	SENP1 inh	Arrestin-AP2 inh	FAS-TE inh	GASC-1 inh	Arr-AP2 CP1	GST-FITC bead
COc1cccc(Nc2ncccc2C(=O)NCc2ccccc2)c1	17	-6	6	·	·	·
CC1CC(C)CN(CCCNC(=O)c2ccc3nc(N4CCCCC4)sc3c2)C1 (stereo not given)	2	-4	-7	-2	·	·
CC(C)c1ccc(NC(=O)c2ccccc2NC(=O)C2CCCCC2C(=O)O)cc1 (stereo not given)	1	54*	7	17	-6	-6
Cc1cc(C(=O)COc2ccc3ccc(=O)oc3c2)c(C)n1Cc1cccs1	-26	94*	33	-2	-9	7
COc1ccccc1C(=O)Nc1nnc(S(=O)(=O)N2CCCCC2)s1	3	64*	2	-25	6	-18
CCOC(=O)N1CCN(S(=O)(=O)c2ccc(Cl)cc2)CC1	1	66*	-5	-2	-5	-6
CCN(CC)CCN(C(=O)/C=C/c1cccs1)c1nc2ccc(Cl)cc2s1	-1	13	7	12	·	·
COc1cc(C(C(=O)NC2CCCCC2)N(C(=O)Cc2c[nH]c3ccccc23)c2ccccc2C)cc(OC)c1OC (stereo not given)	1	-11	6	14	·	·
Cc1ccc(S(=O)(=O)N2CCCCC2)cc1NC(=O)c1ccncc1	0	5	-6	·	4	1
Cc1cccc(NC(=O)CN2CCN(C(=O)c3ccc(-c4nc5ccccc5s4)o3)CC2)c1C	-13	59*	10	·	-3	11
O=C(NC(=S)Nc1ccc2c(c1)OCCO2)c1cccc(Br)c1	0	·	27	-2	·	·
CC(C)OCCCNC(=O)c1cn(C)c2ccc(S(=O)(=O)N3CCCC3)cc2c1=O	1	8	-3	7	·	·
O=C(Nc1cc(C(F)(F)F)ccc1N1CCOCC1)C1=COCCO1	0	55*	4	6	1	-6
CC(CC(=O)N(CCC1=CCCCC1)c1c(N)n(Cc2ccccc2)c(=O)[nH]c1=O)c1ccccc1 (stereo not given)	0	68*	-2	-18	0	-3
COc1ccc(CCNC(=O)CC2Nc3ccccc3NC2=O)cc1OC (stereo not given)	-54	-1	-1	4	·	·
CCOc1ccc(C(=O)NC(=S)Nc2ccc(NC(=O)c3ccco3)c(C)c2)cc1[N+](=O)[O-]	3	100*	-7	0	1	-2
CCOc1ccccc1NC(=O)Nc1cnccn1	3	103*	-10	6	1	16
CC1=Nc2ccccc2N=C(NC(=O)c2ccccc2)C1c1ccc(Cl)cc1 (stereo not given)	1	-2	32	-3	·	·
CC(=O)Nc1nnc(S(=O)(=O)N2CCN(c3ccc(Cl)cc3[N+](=O)[O-])CC2)s1	2	56*	15	-1	20	-17
COc1cc(/C=C(\C#N)c2nc3ccccc3[nH]2)ccc1OC(=O)c1ccco1	-28	97*	-2	-5	13	-5
COc1ccc(CNC(=O)COC(=O)CCCOc2ccc(Cl)cc2Cl)cc1OC	3	28	-6	11	·	·
C[C@@H]1CN([C@H](C)CO)C(=O)c2cc(-c3ccc(C#N)cc3)cnc2O[C@H]1CN(C)C(=O)c1ccccc1	0	·	-2	·	·	·
Cc1ccc(C2=NOC(c3nnc(-c4ccccc4)o3)C2)cc1 (stereo not given)	3	7	-7	6	·	·
CCOC(=O)N1CCN(C(=O)CCSCCc2ccncc2)CC1	-2	57*	-6	17	-5	-6
CCCCCOC(=O)CCN1C(=O)/C(=C2\SC(=S)N(CCC(=O)OCCCCC)C2=O)SC1=S	3	56*	4	12	1	-2
SMILES	SENP1 inh	Arrestin-AP2 inh	FAS-TE inh	GASC-1 inh	Arr-AP2 CP1	GST-FITC bead
O=C(c1ccnc(Cl)c1)N1CCCC(N2CCN(c3ccccc3F)CC2)C1 (stereo not given)	0	63*	-3	2	2	-3
CCOC(=O)c1c(C)[nH]c(C)c1C(=O)COC(=O)CNC(=O)c1ccc(OCC)cc1	-2	16	-6	5	·	·
C=CCNC(=O)COC(=O)c1oc2ccccc2c1CSC1CCCCC1	1	-13	4	4	·	·
COc1ccccc1Cc1c(-c2cccc(Cl)c2)nc2ccc(C)cn12	-2	·	20	·	·	·
CCCc1ccccc1OCCNC(=O)c1cc(=O)n(C)c(=O)n1C	0	60*	-5	16	-2	6
Cc1ccnc(NC(=O)c2cccc(S(=O)(=O)N3CCCC3)c2)c1	0	60*	-2	38	24	1
C[C@@H](NCCCn1cnc2c(OCc3ccccc3)ncnc21)c1cccc2ccccc12	-1	62*	-4	·	1	-4
COc1ccc(C(CNC(=O)c2cccc(S(=O)(=O)Nc3ccccc3OC)c2)N2CCCCC2)cc1 (stereo not given)	2	-6	6	·	·	·
Cc1nn(CCCC(=O)Nc2cc(Oc3ccc(F)cc3)cc([N+](=O)[O-])c2)c(C)c1[N+](=O)[O-]	0	-4	38	5	·	·
COc1cc(NC(=O)COc2ccccc2)c(OC)cc1NC(C)=O	1	60*	-1	0	-1	-10
Cc1ccc(NC(=O)N2CCCCCC2)cc1C	1	63*	-7	-7	-14	-4
CN(C(=O)COC(=O)c1cc(-c2ccc(Cl)s2)nc2ccccc12)C1CCS(=O)(=O)C1 (stereo not given)	-25	64*	20	3	13	-2
CC12CCC(=O)N1C(C(=O)OCC(=O)Nc1ccc(S(N)(=O)=O)cc1)CS2 (stereo not given)	0	0	-10	-7	-1	-5
O=S1(=O)N=C(N(CCO)/N=C/c2ccccc2)c2ccccc21	3	60*	-4	33	2	28
CN(CCOc1ccccc1)C(=O)c1cc([N+](=O)[O-])ccc1N1CCOCC1	2	-4	34	6	·	·
COCCn1c(SCC(=O)Nc2ccc(N3CCOCC3)cc2)nc2ccccc21	0	18	-2	10	·	·
COc1ccc(CCN2CC(C(=O)NCCc3ccc(F)cc3)CCC2=O)cc1 (stereo not given)	2	11	-7	-3	4	-5
Cc1ccc(C2Nc3ccccc3-c3nc4ccccc4n32)o1 (stereo not given)	-5	1	15	-1	·	·
O=C(NCC1(N2CCCCC2)CCCCC1)c1cccc(S(=O)(=O)Nc2ccc(F)cc2)c1	-6	11	-5	·	-6	-4
O=C(/C=C/c1ccc2ccccc2n1)c1cc(Cl)ccc1O	-25	14	14	-16	·	·
Cc1cccc(C(=O)N/C(=C/c2ccco2)C(=O)N2CCCCCC2)c1	1	66*	-3	-5	-2	11
COCCN(C(=O)CCCC(=O)Nc1ccccn1)C(C(=O)NC1CCCCC1)c1ccc(C)cc1 (stereo not given)	-1	101*	-5	-3	-13	-4
COc1cc2c(cc1NC(=O)CSc1nccn1C)oc1ccccc12	1	-5	16	-10	·	·
COc1ccccc1NS(=O)(=O)c1cccc(C(=O)NCC2(N3CCCCC3)CCCCC2)c1	3	-7	-6	·	8	-9
Cc1cc(NC(=O)c2cnn3c(C(F)(F)F)cc(-c4ccc(Br)cc4)nc23)no1	-8	6	39	6	-6	-7

High-throughput results as filed in PubChem BioAssay.
